Test results: ChEMBL document CHEMBL3232960, “Synthesis of novel 1,2,3-triazole/isoxazole functionalized 2H-Chromene derivatives and their cytotoxic activity” (Bioorg Med Chem Lett, 2014)

What was measured:
Format in all cases: functional, cell-based
MCF7 = assay: Cytotoxicity against human MCF7 cells assessed as growth inhibition after 24 hrs by MTT assay; details: MCF7, 24 h
Procedure, shortened: (§1)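 Exponentially growing cells (A549 lung CCL-185, DU145 prostate HTB-81, HeLa cervical CCL-2, MCF7 breast HTB-22) exposed to a range of compound concentrations for 24 h; viability read by MTT. 5-Fluorouracil served as positive control. IC50 taken as concentration giving 50% drop in cell number versus untreated control cultures.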

DU-145 = assay: Cytotoxicity against human DU145 cells assessed as growth inhibition after 24 hrs by MTT assay; details: DU-145, 24 h; procedure, shortened: as §1
HeLa = assay: Cytotoxicity against human HeLa cells assessed as growth inhibition after 24 hrs by MTT assay; procedure, shortened: as §1
A549 = assay: Cytotoxicity against human A549 cells assessed as growth inhibition after 24 hrs by MTT assay; details: A549, 24 h; procedure, shortened: as §1

Compound	IC50 (MCF7) [µM]	IC50 (DU-145) [µM]	IC50 (HeLa) [µM]	IC50 (A549) [µM]
O=C(O)C1=Cc2ccccc2OC1(OCc1cc(-c2ccc3ccccc3c2)no1)C(F)(F)F (stereo unspecified)	> 150	140	> 150	> 150
CCOC(=O)C1=Cc2ccccc2OC1(OCc1cn(-c2ccc(C)cc2)nn1)C(F)(F)F (stereo unspecified)	26.7	30.2	25.1	19.7
CCOC(=O)C1=Cc2ccccc2OC1(OCc1cn(-c2ccc([N+](=O)[O-])cc2)nn1)C(F)(F)F (stereo unspecified)	> 150	> 150	> 150	> 150
CCOC(=O)C1=Cc2ccccc2OC1(OCc1cn(-c2ccccc2)nn1)C(F)(F)F (stereo unspecified)	> 150	> 150	> 150	> 150
CCOC(=O)C1=Cc2ccccc2OC1(OCc1cn(-c2ccc(F)c(Cl)c2)nn1)C(F)(F)F (stereo unspecified)	25.3	21.5	22.7	26.3
CCOC(=O)C1=Cc2ccccc2OC1(OCc1cn(-c2cccc(C(F)(F)F)c2)nn1)C(F)(F)F (stereo unspecified)	> 150	> 150	> 150	> 150
CCOC(=O)C1=Cc2ccccc2OC1(OCc1cn(-c2ccc(F)cc2)nn1)C(F)(F)F (stereo unspecified)	9.1	8.9	8.4	7.3
CCOC(=O)C1=Cc2ccccc2OC1(OCc1cn(-c2ccc(F)c([N+](=O)[O-])c2)nn1)C(F)(F)F (stereo unspecified)	16.2	13.2	15.6	11.9
CCOC(=O)C1=Cc2ccccc2OC1(OCc1cn(-c2cccc(OC)c2)nn1)C(F)(F)F (stereo unspecified)	> 150	> 150	> 150	> 150
CCCCCCCCn1cc(COC2(C(F)(F)F)Oc3ccccc3C=C2C(=O)OCC)nn1 (stereo unspecified)	> 150	> 150	> 150	> 150
CCOC(=O)C1=Cc2ccccc2OC1(OCc1cn(CC(=O)Nc2ccc(C)cc2)nn1)C(F)(F)F (stereo unspecified)	> 150	> 150	67.4	54.3
CCOC(=O)C1=Cc2ccccc2OC1(OCc1cn(CC(=O)Nc2ccc(OC)cc2)nn1)C(F)(F)F (stereo unspecified)	28.1	32.7	31.9	29.4
CCOC(=O)C1=Cc2ccccc2OC1(OCc1cn(CC(=O)Nc2cccc(Cl)c2)nn1)C(F)(F)F (stereo unspecified)	11.6	10.1	12.3	12.8
CCOC(=O)C1=Cc2ccccc2OC1(OCc1cn(CC(=O)Nc2cccc(F)c2)nn1)C(F)(F)F (stereo unspecified)	> 150	> 150	> 150	> 150
CCOC(=O)C1=Cc2ccccc2OC1(OCc1cn(CC(=O)Nc2ccccc2F)nn1)C(F)(F)F (stereo unspecified)	42.1	33.9	49.9	50.1
CCOC(=O)C1=Cc2ccccc2OC1(OCc1cn(CC(=O)Nc2ccccc2Br)nn1)C(F)(F)F (stereo unspecified)	> 150	> 150	> 150	> 150
CCOC(=O)C1=Cc2ccccc2OC1(OCc1cn(CC(=O)Nc2ccc(I)cc2Cl)nn1)C(F)(F)F (stereo unspecified)	28.1	24.4	26.1	22.3

Compound	IC50 (MCF7) [µM]	IC50 (DU-145) [µM]	IC50 (HeLa) [µM]	IC50 (A549) [µM]
CCOC(=O)C1=Cc2ccccc2OC1(OCc1cn(CC(=O)NC2CCCCC2)nn1)C(F)(F)F (stereo unspecified)	12.1	10.2	11.4	9.9
CCOC(=O)C1=Cc2ccccc2OC1(OCc1cc(-c2ccc(F)cc2)no1)C(F)(F)F (stereo unspecified)	48.2	53.5	42.3	35.5
CCOC(=O)C1=Cc2ccccc2OC1(OCc1cc(-c2cccc(C(F)(F)F)c2)no1)C(F)(F)F (stereo unspecified)	22.1	57.3	21.4	48.6
CCOC(=O)C1=Cc2ccccc2OC1(OCc1cc(-c2ccc3ccccc3c2)no1)C(F)(F)F (stereo unspecified)	65.4	71.8	> 150	> 150
CCOC(=O)C1=Cc2ccccc2OC1(OCc1cc(-c2ccc(C)cc2)no1)C(F)(F)F (stereo unspecified)	> 150	> 150	> 150	> 150
CCOC(=O)C1=Cc2ccccc2OC1(OCc1cc(-c2ccc([N+](=O)[O-])cc2)no1)C(F)(F)F (stereo unspecified)	> 150	> 150	> 150	> 150
CCOC(=O)C1=Cc2ccccc2OC1(OCc1cc(-c2ccc(F)cc2F)no1)C(F)(F)F (stereo unspecified)	> 150	> 150	> 150	> 150
CCOC(=O)C1=Cc2ccccc2OC1(OCc1cc(-c2ccc(OC)cc2)no1)C(F)(F)F (stereo unspecified)	> 150	> 150	> 150	> 150
CCOC(=O)C1=Cc2ccccc2OC1(OCc1cc(-c2ccc(Br)cc2)no1)C(F)(F)F (stereo unspecified)	> 150	71.7	52.3	> 150
CCOC(=O)C1=Cc2ccccc2OC1(OCc1cc(-c2ccc(Cl)cc2)no1)C(F)(F)F (stereo unspecified)	18.2	18.2	12.3	19.1
Cc1ccc(-c2cc(COC3(C(F)(F)F)Oc4ccccc4C=C3C(=O)O)on2)cc1 (stereo unspecified)	30.1	41.4	33.4	51.2
O=C(O)C1=Cc2ccccc2OC1(OCc1cc(-c2ccc(F)cc2F)no1)C(F)(F)F (stereo unspecified)	> 150	> 150	> 150	> 150
O=C(O)C1=Cc2ccccc2OC1(OCc1cc(-c2ccc(F)cc2)no1)C(F)(F)F (stereo unspecified)	64.2	168	> 150	> 150
O=C(O)C1=Cc2ccccc2OC1(OCc1cc(-c2cccc(C(F)(F)F)c2)no1)C(F)(F)F (stereo unspecified)	> 150	155	> 150	> 150
COc1ccc(-c2cc(COC3(C(F)(F)F)Oc4ccccc4C=C3C(=O)O)on2)cc1 (stereo unspecified)	35.2	42	> 150	36.2
O=C(O)C1=Cc2ccccc2OC1(OCc1cc(-c2ccc([N+](=O)[O-])cc2)no1)C(F)(F)F (stereo unspecified)	> 150	100	> 150	> 150
O=c1[nH]cc(F)c(=O)[nH]1 [FLUOROURACIL]	1.8	1.9	1.8	1.9
